In brackets after ≈: the same amount, converted by molar mass.
How the values were obtained:
[1] = Lipophilicity, logD of the compound at pH 7.4 by UPHLC analysis; assay type: physicochemical; details: buffer
[2] = Drug uptake in C57BL/6J Jcl mouse assessed as plasma concentration at 0.3 mg/kg, po measured after 60 mins by LC-MS/MS analysis; assay type: ADME, organism-based; details: read-out: Drug uptake
How it was run: (§1)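 Male C57BL/6J Jcl mice, 8 weeks old, given a single oral dose as a suspension in 0.5% methylcellulose at 10 mL/kg. Plasma and brain hemispheres collected 60 min post-dose (n = 4 per group). Levels measured by LC/MS/MS.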

[3] = Drug uptake in C57BL/6J Jcl mouse assessed as plasma concentration at 10 mg/kg, po measured after 60 mins by LC-MS/MS analysis; assay type: ADME, organism-based; details: read-out: Drug uptake; how it was run: as §1
[4] = Drug uptake in C57BL/6J Jcl mouse assessed as plasma concentration at 3 mg/kg, po measured after 60 mins by LC-MS/MS analysis; assay type: ADME, organism-based; details: read-out: Drug uptake; how it was run: as §1
[5] = Drug uptake in C57BL/6J Jcl mouse assessed as brain concentration at 0.1 mg/kg, po measured after 60 mins by LC-MS/MS analysis; assay type: ADME, organism-based; details: read-out: Drug uptake; how it was run: as §1
[6] = Aqueous solubility of the compound in pH 6.8 JP2 fluid measured after 18 hrs by shake flask method based UHPLC analysis; assay type: physicochemical
[7] = Drug uptake in C57BL/6J Jcl mouse assessed as brain concentration at 0.3 mg/kg, po measured after 60 mins by LC-MS/MS analysis; assay type: ADME, organism-based; details: read-out: Drug uptake; how it was run: as §1
[8] = Drug uptake in C57BL/6J Jcl mouse assessed as brain concentration at 10 mg/kg, po measured after 60 mins by LC-MS/MS analysis; assay type: ADME, organism-based; details: read-out: Drug uptake; how it was run: as §1
[9] = Drug uptake in C57BL/6J Jcl mouse assessed as plasma concentration at 1 mg/kg, po measured after 60 mins by LC-MS/MS analysis; assay type: ADME, organism-based; details: read-out: Drug uptake; how it was run: as §1
[10] = Drug uptake in C57BL/6J Jcl mouse assessed as plasma concentration at 0.1 mg/kg, po measured after 60 mins by LC-MS/MS analysis; assay type: ADME, organism-based; details: read-out: Drug uptake; how it was run: as §1
[11] = Drug uptake in C57BL/6J Jcl mouse assessed as brain concentration at 1 mg/kg, po measured after 60 mins by LC-MS/MS analysis; assay type: ADME, organism-based; details: read-out: Drug uptake; how it was run: as §1
[12] = Drug uptake in C57BL/6J Jcl mouse assessed as brain concentration at 3 mg/kg, po measured after 60 mins by LC-MS/MS analysis; assay type: ADME, organism-based; details: read-out: Drug uptake; how it was run: as §1

Row | Structure (SMILES) | logD [1] | other results
1 | CC(Oc1ccc(F)cc1Cl)C1CCN(C(=O)[C@H]2C[C@]3(COC(=O)N3)C2)CC1 (stereo partly specified) | 2.8 | –
2 | O=C1COc2ncc(C(=O)N3CCC(COc4ccc(F)cc4Cl)CC3)cc2N1 | 3 | –
3 | O=C1CC[C@@H](CCC(=O)N2CCC(COc3ccc(F)cc3Cl)CC2)N1 | 2.7 | –
4 | O=C1N[C@]2(CO1)C[C@H](C(=O)N1CCC(COc3ccc(F)cc3Cl)CC1)C2 | 2.6 | –
5 | O=C1COCC(CCC(=O)N2CCC(COc3ccc(F)cc3Cl)CC2)N1 (stereo unspecified) | 2.7 | –
6 | O=C1N[C@]2(CO1)C[C@H](C(=O)N1CC(OCc3ccc(Cl)cc3Cl)C1)C2 | 2.5 | –
7 | Cc1ccc(COC2CN(C(=O)[C@H]3C[C@]4(COC(=O)N4)C3)C2)cc1Cl | 2.3 | concentration at 1 h [2]: 62 ng/mL; concentration at 1 h [3]: 1520 ng/mL; concentration at 1 h [4]: 457 ng/mL; concentration at 1 h [5]: 31 ng/g; solubility thermodynamic at 18 h [6]: 330 µg/mL (≈ 905 µM); concentration at 1 h [7]: 99 ng/g; concentration at 1 h [8]: 711 ng/g; concentration at 1 h [9]: 163 ng/mL; concentration at 1 h [10]: 17 ng/mL; concentration at 1 h [11]: 169 ng/g; concentration at 1 h [12]: 322 ng/g
8 | CCC(Oc1ccc(F)cc1Cl)C1CCN(C(=O)[C@H]2C[C@]3(COC(=O)N3)C2)CC1 (stereo partly specified) | 3.1 | –
9 | O=C1CCC2(CCCN(C(=O)N3CCC(COc4ccc(F)cc4Cl)CC3)C2)N1 (stereo unspecified) | 3.1 | –
10 | O=C1N[C@]2(CO1)C[C@H](C(=O)N1CC(OCc3ccc(C(F)(F)F)c(Cl)c3)C1)C2 | 2.4 | –
11 | O=C1N[C@]2(CO1)C[C@H](C(=O)N1CC(OCc3ccc(C(F)(F)F)c(C(F)(F)F)c3)C1)C2 | 2.5 | –
12 | O=C1CCC(CCC(=O)N2CCC(COc3ccc(F)cc3Cl)CC2)N1 (stereo unspecified) | 3 | –
13 | O=C1CCC(COC(=O)N2CCC(COc3ccc(F)cc3Cl)CC2)N1 (stereo unspecified) | 2.7 | –
14 | Cc1cc(COC2CN(C(=O)[C@H]3C[C@]4(COC(=O)N4)C3)C2)ccc1Cl | 2.4 | –
15 | O=C1CC[C@H](CCC(=O)N2CCC(COc3ccc(F)cc3Cl)CC2)N1 | 2.7 | –

— ChEMBL document CHEMBL4808222, “Design and Synthesis of Novel Spiro Derivatives as Potent and Reversible Monoacylglycerol Lipase (MAGL) Inhibitors: Bioisosteric Transformation from 3-Oxo-3,4-dihydro-2H-benzo[b][1,4]oxazin-6-yl Moiety” (J Med Chem, 2021)
